Source: publication PMC2888972 (Molecular cancer therapeutics, 2009)
Where two headings read alike, the source gives them in different places.

Columns and labels:
TA1535 = assay: Bacterial mutation
WP2 uvrA = assay: Bacterial mutation
TA98 = assay: Bacterial mutation
TA100 = assay: Bacterial mutation
Cyclin D1 = assay: Western blot, Cyclin D1; type: cell-based, human; conditions: SHetA2 treatment
Method in brief: (§1)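 Lysis is in CytoBuster with protease inhibitor cocktail. 100 µg protein is resolved by SDS-PAGE and blotted to nitrocellulose. Blots are probed with mouse monoclonals (Cyclin D1, PARP-1, Caspase 3), then HRP secondary with luminol detection. Stripped blots are reprobed for β-actin or GAPDH as loading control. Solvent-only DMSO cultures serve as control.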

five bacterial strains = assay: Bacterial mutation
Caki-1 cancer [1] = assay: Cell cycle analysis; type: cell-based, human; conditions: 10 µmol/L, 24 h
TA1537 = assay: Bacterial mutation
[2] = tested on: Caki-1 renal cancer xenografts; assay: Caki-1 renal cancer xenograft; conditions: for tumor-related deaths: 4 in untreated control group
Caki-1 cancer [3] = assay: Growth inhibition assay; type: cell-based, human; conditions: for efficacy (maximum growth inhibition observed): 1 to 12.5 µmol/L; for EC50: read-out: potency (EC50, concentration needed to induce half maximal efficacy)
Method in brief: (§2)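 Stock is 0.01 mol/L in DMSO, kept at −20°C under subdued light. Cells get 1–12.5 µmol/L or equal-volume DMSO, in triplicate, for 48 h. Growth index is mean treated OD over mean control OD, plotted against concentration. Maximal inhibition comes by nonlinear regression from plots of 2–3 independent experiments.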

HK-2 normal = assay: Growth inhibition assay; type: cell-based, human; conditions: 48 h; for efficacy (maximum growth inhibition observed): 1 to 12.5 µmol/L; for EC50: read-out: potency (EC50, concentration needed to induce half maximal efficacy)
Method in brief: as §2

normal HK-2 cell lines = assay: Cell cycle analysis; type: cell-based, human; conditions: 10 µmol/L, 24 h
RTC91696 normal = assay: Growth inhibition assay; type: cell-based, human; conditions: 48 h; for EC50: read-out: potency (EC50, concentration needed to induce half maximal efficacy); for efficacy (maximum growth inhibition observed): 1 to 12.5 µmol/L
PARP-1 and Caspase 3 = assay: Western blot, PARP-1 and Caspase 3 cleavage; type: cell-based, human; conditions: Caki-1 cultures, 10 µmol/L
Method in brief: as §1

[4] = tested on: RTC 91696 normal cultures; assay: Apoptosis assay; type: cell-based, human; conditions: maximum 72-hour treatment time and 12.5-µmol/L concentration
Method in brief: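 Floating cells from the medium are pooled with trypsinised adherent cells, pelleted, and stained with Annexin-V-FITC and PI (Vybrant kit #3). Flow cytometry uses 488 nm excitation and 530/575 nm emission. Cultures are at passage 3, in MEMα with EGF 10 ng/mL, hydrocortisone 5 µg/mL, insulin/transferrin/selenous acid 6.35 µg/mL each, 10% FBS and pen/strep. The apoptotic-quadrant percentage comes from four replicate experiments.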

[5] = tested on: NF-κB transcriptional activity; assay: NF-κB luciferase reporter assay in Caki-1; type: cell-based, human
[6] = tested on: livers of SHetA2-treated mice; conditions: previous xenograft model; cited from earlier work
Caki-1 cancer cell line = assay: Apoptosis assay; type: cell-based, human; conditions: 10 µmol/L SHetA2, Annexin-V-FITC/PI
[7] = tested on: A498 cancer cell line xenograft; assay: A498 xenograft model; type: in vivo; conditions: 20, 40, or 60 mg/kg/day; data not shown
786-O cancer = assay: Growth inhibition assay; type: cell-based, human; conditions: for efficacy (maximum growth inhibition observed): 48 h, 1 to 12.5 µmol/L
Method in brief: as §2

mouse embryos = conditions: animal models; cited from earlier work
E-Cadherin mRNA = assay: Real-time rtPCR of E-Cadherin in Caki-1 cultures; type: cell-based, human
Method in brief: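 RNA comes from frozen cell pellets (RNeasy). TaqMan real-time PCR for E-Cadherin and 18S is run in triplicate reactions. Expression is normalised to 18S by ΔΔCt and set relative to solvent-only control cultures at each dose or time point. Three independent experiments.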

[8] = animal models; cited from earlier work
[9] = positive control 0.5 µg/plate, −S9
[10] = 50 µg/plate (0.125 µmol/L), +S9
[11] = 50 µg/plate (0.125 µmol/L), −S9
[12] = 158 µg/plate (0.393 µmol/L), +S9
[13] = 158 µg/plate (0.393 µmol/L), −S9
[14] = 500 µg/plate (1.245 µmol/L), +S9
[15] = 500 µg/plate (1.245 µmol/L), −S9
[16] = 1581 µg/plate (3.937 µmol/L), +S9
[17] = 1581 µg/plate (3.937 µmol/L), −S9
[18] = 5000 µg/plate (12.452 µmol/L), +S9
[19] = 5000 µg/plate (12.452 µmol/L), −S9
[20] = 1.58 µg/plate (0.004 µmol/L), +S9
[21] = 1.58 µg/plate (0.004 µmol/L), −S9
[22] = 5.0 µg/plate (0.012 µmol/L), +S9
[23] = 15.8 µg/plate (0.039 µmol/L), +S9
[24] = RTC91696 normal, single experiments

## Nc1ccc2cc3ccccc3cc2c1 [2AA, reference compound]
TA1535; positive control 5 µg/plate, +S9
  number of revertant colonies, Mean: 324
WP2 uvrA; [9]
  number of revertant colonies, Mean: 594
WP2 uvrA; positive control 15 µg/plate, +S9
  number of revertant colonies, Mean: 145

## O=[N+]([O-])c1ccc2c(c1)Cc1ccccc1-2 [2NF, reference compound]
TA98; positive control 1 µg/plate, −S9
  number of revertant colonies, Mean: 108

## [N-]=[N+]=[N-].[Na+] [NaAZ, reference compound]
TA1535; [9]
  number of revertant colonies, Mean: 304
TA100; [9]
  number of revertant colonies, Mean: 511

## CC1(C)CC(C)(C)c2cc(NC(=S)Nc3ccc([N+](=O)[O-])cc3)ccc2S1 [SHetA2]
Cyclin D1
  time to decreased expression of Cyclin D1: ≤ 1 h
Five bacterial strains; preincubation with S9 microsomal fractions
  mutagenicity of metabolites (number of revertant colonies): no effect on the number of revertant colonies
Five bacterial strains; without S9
  mutagenicity (increase in revertant colony counts): neither SHetA2 nor SHetA3 induced substantial increases in the revertant colony counts
Caki-1 cancer [1]
  percentages of cells in the G0-G1 phase of the cell cycle: increased the percentages of cells in the G0-G1 phase
TA1535; [10]
  number of revertant colonies, Mean: 15
TA1535; [11]
  number of revertant colonies, Mean: 19
TA1535; [12]
  number of revertant colonies, Mean: 20
TA1535; [13]
  number of revertant colonies, Mean: 26
TA1535; [14]
  number of revertant colonies, Mean: 22
TA1535; [15]
  number of revertant colonies, Mean: 18
TA1535; [16]
  number of revertant colonies, Mean: 19
TA1535; [17]
  number of revertant colonies, Mean: 21
TA1535; [18]
  number of revertant colonies, Mean: 22
TA1535; [19]
  number of revertant colonies, Mean: 16
TA1537; [20]
  number of revertant colonies, Mean: 23
TA1537; [21]
  number of revertant colonies, Mean: 9
TA1537; [22]
  number of revertant colonies, Mean: 21
TA1537; [23]
  number of revertant colonies, Mean: 21
[2]; 20 mg/kg/day oral
  tumor-related deaths: 3
[2]; 40 mg/kg/day oral
  tumor-related deaths: 6
[2]; 60 mg/kg/day oral for 30 days, day 34 (23rd day of treatment)
  maximal growth inhibition of xenograft tumors: 36%
[2]; 60 mg/kg/day oral
  tumor-related deaths: 6
[2]; 20, 40, 60 mg/kg/day oral for 30 days
  body weight of the animals compared with the control group: None of the treatment concentrations altered the body weight
[2]; 20 and 40 mg/kg/day oral for 30 days
  reduction of xenograft tumor sizes: not statistically significant
Caki-1 cancer [3]; Caki-1 cancer, 48 h
  efficacy (maximum growth inhibition observed): 84.40% ± 3.86%
Caki-1 cancer [3]; Homo sapiens, CAKI-1, 48 h
  EC50: 4.93 ± 0.22 µM
HK-2 normal; HK-2 normal
  efficacy (maximum growth inhibition observed): 51.02% ± 7.07%
HK-2 normal; Homo sapiens
  EC50: 4.5 ± 0.28 µM
Normal HK-2 cell lines
  percentages of cells in the G0-G1 phase of the cell cycle: increased the percentages of cells in the G0-G1 phase
RTC91696 normal; Homo sapiens
  EC50: 4.57 ± 0.49 µM
RTC91696 normal; [24]
  efficacy (maximum growth inhibition observed): 36.84% ± 6.80%
PARP-1 and Caspase 3
  time to cleavage of PARP-1 and Caspase 3: ≤ 16 h
[4]
  induction of apoptosis in normal cells: did not induce apoptosis
[5]; 10 µmol/L SHetA2
  time to inhibition of NF-κB activity: ≤ 30 min
[5]; 10 µmol/L SHetA2, 20 ng/mL TNFα, 4 or 8 h
  tumor necrosis factor α induced NF-κB transcriptional activity: significantly inhibited
[6]
  liver damage (necrosis, fatty changes, inflammation in portal tracts): no liver damage
WP2 uvrA; [10]
  number of revertant colonies, Mean: 27
WP2 uvrA; [11]
  number of revertant colonies, Mean: 17
WP2 uvrA; [12]
  number of revertant colonies, Mean: 18
WP2 uvrA; [13]
  number of revertant colonies, Mean: 14
WP2 uvrA; [14]
  number of revertant colonies, Mean: 22
WP2 uvrA; [15]
  number of revertant colonies, Mean: 18
WP2 uvrA; [16]
  number of revertant colonies, Mean: 17
WP2 uvrA; [17]
  number of revertant colonies, Mean: 10
WP2 uvrA; [18]
  number of revertant colonies, Mean: 13
WP2 uvrA; [19]
  number of revertant colonies, Mean: 12
Caki-1 cancer cell line
  percentage of cells in the quadrant corresponding to apoptosis: increased the percentage of Caki-1 cancer cells
TA100; [20]
  number of revertant colonies, Mean: 136
TA100; [21]
  number of revertant colonies, Mean: 136
TA100; [22]
  number of revertant colonies, Mean: 124
TA100; [23]
  number of revertant colonies, Mean: 171
[7]
  sensitivity of A498 xenograft: did not exhibit significant sensitivity
786-O cancer
  efficacy (maximum growth inhibition observed): 72.00% ± 5.06%
TA98; [20]
  number of revertant colonies, Mean: 48
TA98; [21]
  number of revertant colonies, Mean: 16
TA98; [22]
  number of revertant colonies, Mean: 45
TA98; [23]
  number of revertant colonies, Mean: 52
TA98; [10]
  number of revertant colonies, Mean: 49
TA98; [12]
  number of revertant colonies, Mean: 12
Mouse embryos
  teratogenicity: did not induce skin irritancy or teratogenicity
E-Cadherin mRNA
  time to upregulation of E-Cadherin mRNA: ≤ 1 h
E-Cadherin mRNA; 4 hours of treatment
  induction of E-Cadherin steady-state mRNA: 20 fold
E-Cadherin mRNA; 24 hours of treatment
  induction of E-Cadherin steady-state mRNA: 60 fold
[8]
  skin irritancy: did not induce skin irritancy or teratogenicity

## CCOC(=O)c1ccc(NC(=O)Nc2ccc3c(c2)C(C)(C)CC(C)(C)S3)cc1 [SHetA4]
Caki-1 cancer [3]; Caki-1 cancer, 48 h
  efficacy (maximum growth inhibition observed): 68.92% ± 6.94%
  EC50: 5.07 ± 0.15 µM
HK-2 normal; HK-2 normal
  efficacy (maximum growth inhibition observed): 26.35% ± 0.80%
  EC50: 5.19 ± 0.25 µM
RTC91696 normal; [24]
  efficacy (maximum growth inhibition observed): 39.67% ± 2.52%
  EC50: 7.55 ± 0.51 µM
786-O cancer
  efficacy (maximum growth inhibition observed): 45.04% ± 4.80%
786-O cancer; read-out: potency (EC50, concentration needed to induce half maximal efficacy), 48 h
  EC50: 2.56 ± 0.34 µM
